The source made the active and inactive calls. The calls are words filed in the database; no cut-off is given here.
Columns and labels:
[1] = tested on: NCI-N87; test: Antiproliferative activity against human NCI-N87 cells assessed as cell growth inhibition; type: cell-based
[2] = tested on: Calu-6; test: Antiproliferative activity against human Calu6 cells assessed as cell growth inhibition; type: cell-based
[3] = tested on: ASPC1; test: Antiproliferative activity against human AsPC1 cells assessed as cell growth inhibition; type: cell-based
[4] = tested on: HT-29; test: Antiproliferative activity against human HT-29 cells assessed as cell growth inhibition; type: cell-based
[5] = tested on: DLD-1; test: Antiproliferative activity against human DLD1 cells assessed as cell growth inhibition; type: cell-based
[6] = biological target: Hepatocyte growth factor receptor (Homo sapiens, UniProt P08581); test: Inhibition of MET
[7] = biological target: Proto-oncogene tyrosine-protein kinase Src (Homo sapiens, UniProt P12931); test: Inhibition of Src
[8] = Tmax in nude mouse at 30 mg/kg, po by LC-MS/MS analysis; type: ADME, organism-based; design: dose 30 mg/kg, route oral; conditions: in vivo
How it was run: (§1)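 Female nude mice given single oral dose in DMSO/Cremophor EL/1% Tween 80 (1:1:8 v/v/v) by stomach sonde. Blood taken at 30 min, 1, 2, 4, 7 and 24 h (n = 2/time point). Plasma precipitated with CH3CN/MeOH plus internal standard, filtered, measured by LC-MS/MS (LLOQ 20 ng/mL). Parameters by non-compartmental analysis; CL given as CL/F.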

[9] = tested on: NCI-H460; test: Antiproliferative activity against PTX-resistant human NCI-H460 cells assessed as cell growth inhibition; type: cell-based
[10] = biological target: Macrophage-stimulating protein receptor (Homo sapiens, UniProt Q04912); test: Inhibition of RON
[11] = Inhibition of PKA
[12] = biological target: Tyrosine-protein kinase Lck (Homo sapiens, UniProt P06239); test: Inhibition of LCK
[13] = tested on: MDA-MB-231; test: Antiproliferative activity against human MDA-MB-231 cells assessed as cell growth inhibition; type: cell-based
[14] = Clearance in mouse liver microsome at 5 uM after 60 mins by LC-MS/MS analysis; type: ADME; conditions: liver microsomes, read-out: CLH
How it was run: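 Test compound at 5 µM incubated with mouse liver microsomes, 1.0 mg protein/mL, in 50 mM potassium phosphate pH 7.4 at 37 °C. Started by adding NADPH generating system (glucose 6-phosphate 3.2 mM, β-NADP 2.6 mM, MgCl2 6.5 mM). Substrate depletion measured against internal standard. Intrinsic clearance is the first-order decay constant normalized to protein.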

[15] = biological target: Tyrosine-protein kinase Fyn (Homo sapiens, UniProt P06241); test: Inhibition of Fyn
[16] = biological target: Vascular endothelial growth factor receptor 2 (Homo sapiens, UniProt P35968); test: Inhibition of VEGFR2
[17] = Antiproliferative activity against human KG1a cells assessed as cell growth inhibition; type: cell-based; conditions: KG-1a
[18] = tested on: MCF7; test: Antiproliferative activity against human MCF7 cells assessed as cell growth inhibition; type: cell-based
[19] = tested on: HUVEC; test: Antiangiogenic activity in HUVEC co-cultured with fibroblasts assessed as inhibition of capillary-like tube formation at 4 uM after 11 days by microscopic staining method relative to control; type: functional; conditions: Homo sapiens, 264 h
How it was run: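 Commercial co-culture kit of HUVEC and fibroblasts, given compound at final 4 or 20 μM and held at 37 °C, 5% CO₂ for 11 days. Tubes fixed with 70% ethanol and stained for CD31, then photographed under a microscope. Tube area quantified by image analysis and inhibition calculated against control taken as 100%.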

[20] = tested on: MKN-45; test: Antiproliferative activity against human MKN45 cells assessed as cell growth inhibition; type: cell-based
[21] = tested on: QG-56; test: Antiproliferative activity against human QG56 cells assessed as cell growth inhibition; type: cell-based
[22] = tested on: Calu-6; test: Antiangiogenic activity in human Calu6 cells xenografted in BALB/c mouse assessed as microvessel density reduction at 1 to 10 mg/kg, po qd for 11 days measured 24 hrs after last postdose by immunohistochemical staining method; type: functional, organism-based
How it was run: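 Female Balb/c nude mice given Calu-6 cells s.c. in the flank, 5.0×10⁶ cells per mouse. Dosing was oral, once daily for 11 days, starting once tumors reached 150 mm³. Tumors taken 24 h after the last dose and frozen-sectioned from the mid-portion. Vessels stained with anti-mouse CD31 and counted by image analysis. Density decrease expressed against control.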

[23] = Inhibition of PDGFR
[24] = tested on: DU-145; test: Antiproliferative activity against human DU145 cells assessed as cell growth inhibition; type: cell-based
[25] = tested on: CCRF-CEM; test: Antiproliferative activity against human CCRF-CEM cells assessed as cell growth inhibition; type: cell-based
[26] = tested on: Huh-7; test: Antiproliferative activity against human HuH7 cells assessed as cell growth inhibition; type: cell-based
[27] = Antiproliferative activity against human IGROV1/T8 cells assessed as cell growth inhibition; type: cell-based; conditions: IGROV-1
[28] = tested on: HepG2; test: Antiproliferative activity against human HepG2 cells assessed as cell growth inhibition; type: cell-based
[29] = Antiproliferative activity against human COLO320DM cells assessed as cell growth inhibition; type: cell-based; conditions: COLO 320DM
[30] = biological target: Insulin-like growth factor 1 receptor (Homo sapiens, UniProt P08069); test: Inhibition of IGF1R
[31] = Oral bioavailability in nude mouse at 10 mg/kg by LC-MS/MS analysis; type: ADME, organism-based; conditions: in vivo; how it was run: as §1
[32] = Apparent oral clearance in nude mouse at 30 mg/kg, po by LC-MS/MS analysis; type: ADME, organism-based; design: dose 30 mg/kg, route oral; conditions: in vivo; how it was run: as §1
[33] = Antiproliferative activity against human KPL4 cells assessed as cell growth inhibition; type: cell-based
[34] = tested on: CEM/C2; test: Antiproliferative activity against human CEM/C2 cells assessed as cell growth inhibition; type: cell-based
[35] = biological target: Fibroblast growth factor receptor 2 (Homo sapiens, UniProt P21802); test: Inhibition of FGFR2
[36] = Oral bioavailability in nude mouse at 30 mg/kg by LC-MS/MS analysis; type: ADME, organism-based; conditions: in vivo; how it was run: as §1
[37] = tested on: Calu-6; test: Antitumor activity against human Calu6 cells xenografted in BALB/c mouse assessed as tumor growth inhibition at 150 mg/kg, po qd for 11 days; type: functional, organism-based; design: dose 150 mg/kg
How it was run: (§2)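 Female Balb/c nude mice carried s.c. flank Calu-6 xenografts, 5.0×10⁶ cells in Hanks' solution. At 200 mm³, mice were randomized into 4 groups (n = 5): vehicle, 150 mg/kg, sunitinib 80 mg/kg, or both. Each group dosed orally once daily for 11 days. Volume = 1/2 × long × short². Inhibition from volume change against control.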

[38] = tested on: Calu-6; test: Antitumor activity against human Calu6 cells xenografted in BALB/c mouse assessed as tumor growth inhibition at 150 mg/kg, po qd for 11 days in presence of sunitinib; type: functional, organism-based; design: dose 150 mg/kg; how it was run: as §2

Tyrosine-protein kinase Lck, sequence (P06239 whole entry): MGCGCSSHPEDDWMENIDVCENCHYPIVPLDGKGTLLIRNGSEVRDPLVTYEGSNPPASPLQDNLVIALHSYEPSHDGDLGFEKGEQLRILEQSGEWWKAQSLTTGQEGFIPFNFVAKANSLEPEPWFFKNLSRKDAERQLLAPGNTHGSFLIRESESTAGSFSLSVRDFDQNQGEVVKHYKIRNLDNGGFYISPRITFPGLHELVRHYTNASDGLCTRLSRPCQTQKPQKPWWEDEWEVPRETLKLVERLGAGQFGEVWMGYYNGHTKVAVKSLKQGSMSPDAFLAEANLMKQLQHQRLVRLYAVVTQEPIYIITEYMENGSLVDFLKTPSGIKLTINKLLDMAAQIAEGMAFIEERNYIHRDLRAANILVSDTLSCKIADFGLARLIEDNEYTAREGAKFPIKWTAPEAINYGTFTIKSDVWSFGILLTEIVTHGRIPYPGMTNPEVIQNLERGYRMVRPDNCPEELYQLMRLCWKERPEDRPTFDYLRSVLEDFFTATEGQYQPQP
Fibroblast growth factor receptor 2, sequence (P21802 whole entry): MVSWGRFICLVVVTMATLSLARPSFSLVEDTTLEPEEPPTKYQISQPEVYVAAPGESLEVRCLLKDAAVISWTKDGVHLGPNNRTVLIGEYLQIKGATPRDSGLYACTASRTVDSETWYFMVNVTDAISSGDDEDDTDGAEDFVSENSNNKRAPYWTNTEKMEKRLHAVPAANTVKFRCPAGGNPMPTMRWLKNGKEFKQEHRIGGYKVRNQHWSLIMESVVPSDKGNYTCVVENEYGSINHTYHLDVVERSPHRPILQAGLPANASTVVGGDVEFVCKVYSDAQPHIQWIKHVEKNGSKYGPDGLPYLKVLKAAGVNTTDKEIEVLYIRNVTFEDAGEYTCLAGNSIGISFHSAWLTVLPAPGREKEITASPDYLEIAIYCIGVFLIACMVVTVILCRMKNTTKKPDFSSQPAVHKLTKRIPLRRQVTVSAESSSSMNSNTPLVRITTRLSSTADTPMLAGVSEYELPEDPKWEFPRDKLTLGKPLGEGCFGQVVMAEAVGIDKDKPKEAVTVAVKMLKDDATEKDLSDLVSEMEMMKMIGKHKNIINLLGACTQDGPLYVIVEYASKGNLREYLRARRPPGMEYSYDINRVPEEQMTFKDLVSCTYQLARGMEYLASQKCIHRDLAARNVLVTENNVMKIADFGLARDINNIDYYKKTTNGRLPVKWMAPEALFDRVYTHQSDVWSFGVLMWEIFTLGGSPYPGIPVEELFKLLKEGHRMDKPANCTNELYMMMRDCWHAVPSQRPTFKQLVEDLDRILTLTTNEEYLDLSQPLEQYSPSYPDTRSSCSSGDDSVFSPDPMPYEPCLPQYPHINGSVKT
Hepatocyte growth factor receptor, sequence (P08581 whole entry): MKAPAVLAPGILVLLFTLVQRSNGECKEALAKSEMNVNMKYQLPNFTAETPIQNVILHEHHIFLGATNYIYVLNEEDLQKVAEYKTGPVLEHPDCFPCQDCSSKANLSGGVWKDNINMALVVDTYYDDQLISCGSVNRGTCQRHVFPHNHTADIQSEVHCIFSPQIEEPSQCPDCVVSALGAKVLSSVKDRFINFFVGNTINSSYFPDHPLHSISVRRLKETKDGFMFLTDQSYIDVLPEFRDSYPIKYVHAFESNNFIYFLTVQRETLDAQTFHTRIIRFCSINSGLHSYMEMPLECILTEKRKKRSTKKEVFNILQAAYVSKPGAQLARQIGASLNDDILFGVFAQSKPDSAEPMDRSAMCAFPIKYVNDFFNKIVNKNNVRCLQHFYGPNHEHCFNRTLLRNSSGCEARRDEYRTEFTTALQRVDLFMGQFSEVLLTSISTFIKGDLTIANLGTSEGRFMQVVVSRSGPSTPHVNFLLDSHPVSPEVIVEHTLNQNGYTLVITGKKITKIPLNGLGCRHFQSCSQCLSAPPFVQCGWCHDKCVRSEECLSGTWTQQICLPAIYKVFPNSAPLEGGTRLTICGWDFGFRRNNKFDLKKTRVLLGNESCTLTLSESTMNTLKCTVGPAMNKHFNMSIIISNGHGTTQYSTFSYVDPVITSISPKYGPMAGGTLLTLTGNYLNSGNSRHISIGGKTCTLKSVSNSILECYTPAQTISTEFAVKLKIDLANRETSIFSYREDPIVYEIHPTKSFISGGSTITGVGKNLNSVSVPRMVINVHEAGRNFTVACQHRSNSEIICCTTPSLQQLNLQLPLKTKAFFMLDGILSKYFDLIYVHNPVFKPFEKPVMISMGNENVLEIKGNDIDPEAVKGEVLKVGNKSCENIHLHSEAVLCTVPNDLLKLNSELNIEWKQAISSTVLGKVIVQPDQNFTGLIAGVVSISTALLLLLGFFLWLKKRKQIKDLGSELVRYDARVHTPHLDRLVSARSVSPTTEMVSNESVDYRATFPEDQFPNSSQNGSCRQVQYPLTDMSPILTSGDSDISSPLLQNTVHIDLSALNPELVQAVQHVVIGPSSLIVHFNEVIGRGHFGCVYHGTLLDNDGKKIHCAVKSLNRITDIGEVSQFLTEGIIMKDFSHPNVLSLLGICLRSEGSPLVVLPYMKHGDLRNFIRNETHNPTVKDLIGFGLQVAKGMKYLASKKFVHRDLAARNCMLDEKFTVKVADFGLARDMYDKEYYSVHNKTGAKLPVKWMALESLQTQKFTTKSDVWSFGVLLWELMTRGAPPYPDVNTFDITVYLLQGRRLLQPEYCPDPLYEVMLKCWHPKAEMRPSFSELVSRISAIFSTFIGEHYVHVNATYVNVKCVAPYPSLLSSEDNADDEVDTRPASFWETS
Vascular endothelial growth factor receptor 2, sequence (P35968 whole entry): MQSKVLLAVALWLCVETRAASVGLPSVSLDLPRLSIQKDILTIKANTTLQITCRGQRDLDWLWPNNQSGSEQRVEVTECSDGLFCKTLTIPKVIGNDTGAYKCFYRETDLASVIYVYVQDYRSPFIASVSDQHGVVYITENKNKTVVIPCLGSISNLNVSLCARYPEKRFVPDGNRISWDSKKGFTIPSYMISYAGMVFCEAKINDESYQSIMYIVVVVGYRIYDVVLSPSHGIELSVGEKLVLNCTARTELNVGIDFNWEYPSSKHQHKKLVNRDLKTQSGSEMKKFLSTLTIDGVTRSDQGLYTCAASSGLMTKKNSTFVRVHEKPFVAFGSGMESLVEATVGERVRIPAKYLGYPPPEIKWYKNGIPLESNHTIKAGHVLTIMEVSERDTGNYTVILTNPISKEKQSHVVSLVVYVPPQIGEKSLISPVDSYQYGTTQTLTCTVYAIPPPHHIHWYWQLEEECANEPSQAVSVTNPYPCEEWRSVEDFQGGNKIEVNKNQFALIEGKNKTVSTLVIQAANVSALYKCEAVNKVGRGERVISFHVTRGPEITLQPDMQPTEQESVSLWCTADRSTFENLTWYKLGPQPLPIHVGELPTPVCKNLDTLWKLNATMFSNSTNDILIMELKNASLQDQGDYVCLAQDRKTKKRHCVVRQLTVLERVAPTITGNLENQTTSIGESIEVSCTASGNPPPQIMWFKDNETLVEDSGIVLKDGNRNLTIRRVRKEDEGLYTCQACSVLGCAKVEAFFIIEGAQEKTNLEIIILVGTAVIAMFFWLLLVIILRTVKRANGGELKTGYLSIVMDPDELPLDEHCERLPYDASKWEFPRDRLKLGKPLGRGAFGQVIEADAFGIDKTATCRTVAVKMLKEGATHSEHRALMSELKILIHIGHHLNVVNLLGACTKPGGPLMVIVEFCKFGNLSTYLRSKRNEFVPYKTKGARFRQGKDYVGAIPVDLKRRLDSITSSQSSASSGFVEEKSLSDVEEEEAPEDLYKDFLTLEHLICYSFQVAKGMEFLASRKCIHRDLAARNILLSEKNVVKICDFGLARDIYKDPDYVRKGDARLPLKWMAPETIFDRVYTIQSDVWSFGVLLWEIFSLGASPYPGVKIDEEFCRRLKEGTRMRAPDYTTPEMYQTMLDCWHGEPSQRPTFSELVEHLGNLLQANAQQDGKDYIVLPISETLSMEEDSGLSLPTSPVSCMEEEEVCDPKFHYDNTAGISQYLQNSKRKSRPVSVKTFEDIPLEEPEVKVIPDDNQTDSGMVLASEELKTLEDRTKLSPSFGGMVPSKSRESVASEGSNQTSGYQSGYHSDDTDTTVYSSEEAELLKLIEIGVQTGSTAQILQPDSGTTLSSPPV
Proto-oncogene tyrosine-protein kinase Src, sequence (P12931 2-536 limits assumed): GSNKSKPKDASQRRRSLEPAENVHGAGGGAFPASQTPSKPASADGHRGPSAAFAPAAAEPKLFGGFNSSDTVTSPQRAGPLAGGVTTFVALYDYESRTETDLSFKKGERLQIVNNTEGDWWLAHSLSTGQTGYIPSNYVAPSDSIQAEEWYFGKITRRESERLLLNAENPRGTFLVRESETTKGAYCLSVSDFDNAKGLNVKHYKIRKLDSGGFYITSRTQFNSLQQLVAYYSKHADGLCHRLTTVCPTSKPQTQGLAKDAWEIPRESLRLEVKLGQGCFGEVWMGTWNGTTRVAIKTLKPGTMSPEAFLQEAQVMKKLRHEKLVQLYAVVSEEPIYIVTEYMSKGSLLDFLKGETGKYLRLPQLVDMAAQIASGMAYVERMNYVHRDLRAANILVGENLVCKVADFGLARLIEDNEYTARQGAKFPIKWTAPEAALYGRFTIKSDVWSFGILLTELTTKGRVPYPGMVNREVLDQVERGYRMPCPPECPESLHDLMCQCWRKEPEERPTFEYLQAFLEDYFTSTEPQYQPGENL

SMILES	IC50 [1]	IC50 [2]	IC50 [3]	IC50 [4]	IC50 [5]	IC50 [6]	IC50 [7]	Tmax [8]	IC50 [9]	IC50 [10]	IC50 [11]	IC50 [12]	IC50 [13]	microsomal CLint at 5 µM [14]	IC50 [15]	IC50 [16]	IC50 [17]	IC50 [18]	inhibition at 4 µM [19]	IC50 [20]	other results
COc1ccc(C(=O)NC[C@H](O)CO)cc1/C=C/c1ccc(Cl)cc1	52 µM	54 µM	63 µM	16 µM	28 µM	> 50 µM	> 50 µM	1 h	30 µM	> 50 µM	> 50 µM	> 50 µM	38 µM	12 µL/min/mg	> 50 µM	> 50 µM	20 µM	63 µM	41%	26 µM	IC50 [21]: 21 µM; Activity [22]: Active; IC50 [23]: > 50 µM; IC50 [24]: 23 µM; IC50 [25]: 30 µM; IC50 [26]: 27 µM; IC50 [27]: 12 µM; IC50 [28]: 28 µM; IC50 [29]: 61 µM; IC50 [30]: > 50 µM; bioavailability [31]: 90%; CL/F [32]: 5.6 mL/min/kg; IC50 [33]: 15 µM; IC50 [34]: 30 µM; IC50 [35]: > 50 µM
COc1ccc(C(=O)NC[C@@H](O)CO)cc1/C=C/c1ccc(Cl)cc1	52 µM	40 µM	55 µM	10 µM	19 µM	> 50 µM	> 50 µM	1 h	19 µM	> 50 µM	> 50 µM	> 50 µM	39 µM	7 µL/min/mg	> 50 µM	> 50 µM	17 µM	65 µM	38%	5.7 µM	bioavailability [36]: 100%; TGI [37]: Active; IC50 [21]: 23 µM; Activity [22]: Active; TGI [38]: Active; IC50 [23]: > 50 µM; IC50 [24]: 5.3 µM; IC50 [25]: 20 µM; IC50 [26]: 29 µM; IC50 [27]: 9.5 µM; IC50 [28]: 16 µM; IC50 [29]: 46 µM; IC50 [30]: > 50 µM; CL/F [32]: 5.8 mL/min/kg; IC50 [33]: 4.9 µM; IC50 [34]: 30 µM; IC50 [35]: > 50 µM

Reference: ChEMBL document CHEMBL1949587 (Bioorg Med Chem, 2012)
